According to ChEMBL document CHEMBL1158012, “Sapinofuranones A and B, two new 2(3H)-dihydrofuranones produced by sphaeropsis sapinea, a common pathogen of conifers” (J Nat Prod, 1999):

Key:
Assay type in all cases: organism-based
Settings in all cases: in vivo
[1] = test system: Hesperocyparis arizonica; assay: Phytotoxicity against Cupressus arizonica assessed as sapwood stain like symptoms on seedlings at 0.1 to 0.2 mg/ml after 96 hrs
In short: (§1)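 A 0.1 mg/mL solution was injected into the cortical tissue 25 cm from the apex of 3-year-old cypress or 2-year-old pine seedlings. Stain, needle and blight symptoms were then scored.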

[2] = test system: Hesperocyparis arizonica; assay: Phytotoxicity against Cupressus arizonica assessed as browning of twigs at 0.1 to 0.2 mg/ml after 96 hrs
In short: (§2)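 Severed cypress or pine twig cuttings were placed in 3 mL of test solution at 0.1-0.2 mg/mL for 96 h, then moved to distilled water. They were kept in a growth chamber at 23 °C, 60% relative humidity and low light. Symptoms were scored over 21 days.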

[3] = test system: Hesperocyparis macrocarpa; assay: Phytotoxicity against Cupressus macrocarpa var. lambertiana assessed as sapwood stain like symptoms on seedlings at 0.1 to 0.2 mg/ml after 96 hrs; in short: as §1
[4] = test system: Solanum lycopersicum; assay: Phytotoxicity against Lycopersicon esculatum L var. Marmande assessed as appearance of epinasty on petioles at 0.05 to 0.1 mg/ml after 48 hrs
In short: (§3)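 Tomato (var. Marmande) seedlings were grown at 25 °C, 70-80% relative humidity and a 12 h photoperiod. Cuttings from 21-day-old seedlings were placed in 3 mL of solution at 0.05-0.1 mg/mL for 48 h, then moved to distilled water. Epinasty and browning were scored over 2 days.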

[5] = test system: Hesperocyparis macrocarpa; assay: Phytotoxicity against Cupressus macrocarpa var. lambertiana assessed as browning of twigs at 0.1 to 0.2 mg/ml after 96 hrs; in short: as §2
[6] = test system: Cupressus sempervirens; assay: Phytotoxicity against Cupressus sempervirens var. pyramidalis assessed as sapwood stain like symptoms on seedlings at 0.1 to 0.2 mg/ml after 96 hrs; in short: as §1
[7] = test system: Pinus radiata; assay: Phytotoxicity against Pinus radiata L assessed as appearance of severe needles on seedlings at 0.1 to 0.2 mg/ml after 96 hrs; in short: as §1
[8] = test system: Pinus halepensis; assay: Phytotoxicity against Pinus halepensis L assessed as appearance of severe needles on seedlings at 0.1 to 0.2 mg/ml after 96 hrs; in short: as §1
[9] = test system: Pinus halepensis; assay: Phytotoxicity against Pinus halepensis L assessed as yellowing of twigs at 0.1 to 0.2 mg/ml after 96 hrs; in short: as §2
[10] = test system: Cupressus sempervirens; assay: Phytotoxicity against Cupressus sempervirens var. pyramidalis assessed as browning of twigs at 0.1 to 0.2 mg/ml after 96 hrs; in short: as §2
[11] = test system: Pinus radiata; assay: Phytotoxicity against Pinus radiata L assessed as yellowing of twigs at 0.1 to 0.2 mg/ml after 96 hrs; in short: as §2
[12] = test system: Solanum lycopersicum; assay: Phytotoxicity against Lycopersicon esculatum L var. Marmande assessed as browning of petioles and leaves at 0.05 to 0.1 mg/ml after 48 hrs; in short: as §3

Measured: Activity

C/C=C/C=C\[C@H](O)[C@H]1CCC(=O)O1 [SAPINOFURANONE A]
Toxic: [1] | [2] | [3] | [4] | [5] | [6] | [7] | [8] | [9] | [10] | [11] | [12]

C/C=C/C=C\[C@@H](O)[C@H]1CCC(=O)O1 [SAPINOFURANONE B]
Toxic: [1] | [2] | [3] | [4] | [5] | [6] | [7] | [8] | [9] | [10] | [11] | [12]
